Laboratory results reported in publication PMC8776895 (British journal of pharmacology, 2021).
Positions of bridges follow the written chain, without caps; N, C: chain ends. Residues, ends and D or L forms follow the SMILES beside them. No end group written: not given here.

What was measured:
Assay type in all cases: cell-based
[1] = target: T1, m-CLR:m-RAMP3 (Mus musculus, UniProt Q9R1W5+Q9WUP1); experiment: Antagonism of agonist-stimulated cAMP production, transfected Cos7 cells; conditions: agonist m-AM, mean ± s.e.m., n = 5, SEM
T1 sequence (Q9R1W5 23-463, one chain of several): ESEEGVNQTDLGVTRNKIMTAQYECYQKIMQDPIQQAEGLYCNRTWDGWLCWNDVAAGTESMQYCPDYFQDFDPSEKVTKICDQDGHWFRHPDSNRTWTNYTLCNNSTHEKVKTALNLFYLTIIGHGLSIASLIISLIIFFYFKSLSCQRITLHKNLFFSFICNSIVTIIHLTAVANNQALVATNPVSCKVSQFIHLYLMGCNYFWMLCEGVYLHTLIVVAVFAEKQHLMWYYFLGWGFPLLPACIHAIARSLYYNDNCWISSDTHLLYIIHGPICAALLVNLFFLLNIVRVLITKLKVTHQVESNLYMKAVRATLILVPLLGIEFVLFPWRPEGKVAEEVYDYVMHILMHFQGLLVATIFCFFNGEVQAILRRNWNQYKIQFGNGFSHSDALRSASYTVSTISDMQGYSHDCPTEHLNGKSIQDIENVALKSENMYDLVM

[2] = target: T2, m-CLR:m-RAMP2 (Mus musculus, UniProt Q9R1W5+Q9WUP0, P10T); experiment: as above
T2 sequence (Q9R1W5 23-463, one chain of several): as above

[3] = target: T3, m-CTR:m-RAMP2 (Mus musculus, UniProt Q60755+Q9WUP0, P10T); experiment: cAMP production, agonist concentration-response, transfected Cos7 cells; conditions: SEM
T3 sequence (Q60755 42-496 isoform Q60755-2): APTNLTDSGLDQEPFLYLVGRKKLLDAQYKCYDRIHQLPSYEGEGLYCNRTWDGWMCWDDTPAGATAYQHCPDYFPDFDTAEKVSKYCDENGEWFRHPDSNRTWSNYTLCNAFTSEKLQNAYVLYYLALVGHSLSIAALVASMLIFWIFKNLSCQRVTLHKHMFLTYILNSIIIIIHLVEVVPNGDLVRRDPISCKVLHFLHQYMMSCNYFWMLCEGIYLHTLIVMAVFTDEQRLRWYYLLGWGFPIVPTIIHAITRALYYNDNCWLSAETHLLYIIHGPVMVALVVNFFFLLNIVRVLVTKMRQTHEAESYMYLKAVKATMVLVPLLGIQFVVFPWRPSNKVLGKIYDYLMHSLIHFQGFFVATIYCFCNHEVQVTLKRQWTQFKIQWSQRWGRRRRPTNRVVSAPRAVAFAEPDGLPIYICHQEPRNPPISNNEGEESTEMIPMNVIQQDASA
T3 sequence (Q9WUP0 45-189): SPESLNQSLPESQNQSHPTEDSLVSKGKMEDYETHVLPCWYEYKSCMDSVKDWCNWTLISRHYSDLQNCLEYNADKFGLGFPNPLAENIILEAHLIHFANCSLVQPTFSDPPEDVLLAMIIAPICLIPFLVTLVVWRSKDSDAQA

[4] = target: T4, m-CTR:m-RAMP3 (Mus musculus, UniProt Q60755+Q9WUP1); experiment: as above; conditions: for EC50: SEM; for fold increase in potency relative to m-CTR alone: m-CTR:m-RAMP3 versus m-CTR:pcDNA
T4 sequence (Q60755 42-496 isoform Q60755-2 limits assumed): T3 sequence (Q60755 42-496 isoform Q60755-2)
T4 sequence (Q9WUP1 23-147): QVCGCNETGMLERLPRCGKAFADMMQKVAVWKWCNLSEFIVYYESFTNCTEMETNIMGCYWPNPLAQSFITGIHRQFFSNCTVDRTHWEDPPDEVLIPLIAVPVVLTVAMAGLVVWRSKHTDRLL

[5] = target: T2, m-CLR:m-RAMP2; experiment: as above; conditions: for EC50: SEM
[6] = target: T1, m-CLR:m-RAMP3; experiment: as above; conditions: SEM
[7] = target: m-CLR:m-RAMP1 (Mus musculus, UniProt Q9R1W5+Q9WTJ5); experiment: as above; conditions: for EC50: SEM
Chain of m-CLR:m-RAMP1 (Q9R1W5 23-463, one chain of several): as the sequence (Q9R1W5 23-463, one chain of several) above

[8] = target: T5, m-CTR:m-RAMP1 (Mus musculus, UniProt Q60755+Q9WTJ5); experiment: as above; conditions: for EC50: SEM
T5 sequence (Q60755 42-496 isoform Q60755-2 limits assumed): T3 sequence (Q60755 42-496 isoform Q60755-2)
T5 sequence (Q9WTJ5 27-148): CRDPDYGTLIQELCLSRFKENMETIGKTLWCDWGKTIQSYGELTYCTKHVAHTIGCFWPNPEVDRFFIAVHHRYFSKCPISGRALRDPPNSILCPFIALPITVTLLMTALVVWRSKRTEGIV

[9] = target: T6, m-CTR:pcDNA (m-CTR alone) (Mus musculus, UniProt Q60755); experiment: as above; conditions: SEM
T6 sequence (Q60755 42-496 isoform Q60755-2 limits assumed): T3 sequence (Q60755 42-496 isoform Q60755-2)

[10] = target: m-CLR:pcDNA (Mus musculus, UniProt Q9R1W5); experiment: cAMP production, agonist stimulation, Cos7 cells with m-CLR without RAMP; conditions: concentrations as high as 10 μM
Chain of m-CLR:pcDNA (Q9R1W5 23-463): as the sequence (Q9R1W5 23-463, one chain of several) above
Outline: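 Mouse CLR was co-transfected 1:1 with empty pcDNA3.1(+) (no RAMP) into Cos-7 cells with polyethylenimine. Cells were seeded at 15,000–20,000/well, transfected 18–24 h later and used about 48 h after that. After 30 min in DMEM with 1 mM IBMX and 0.1% BSA, agonist peptides were applied for 15 min at 37 °C. Forskolin (100 µM final) served as positive control. cAMP was quantified by LANCE assay from a standard curve, in duplicate or triplicate.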

Compound	pA2 [1]	pA2 ([2]; agonist m-AM, m-CLR:m-RAMP2, mean ± s.e.m., n = 5, SEM)	fold more effective at m-CLR:m-RAMP2 over m-CLR:m-RAMP3 ([2]; from pA2, agonist m-AM)	EC50 [3]	EC50 [4]	EC50 [5]	EC50 [6]	EC50 [7]	fold less potent than m/r-αCGRP ([7]; m-CLR:m-RAMP1, cAMP pEC50)	EC50 [8]	EC50 [9]	fold increase in potency relative to m-CTR alone [4]	fold less potent than m-AM ([5]; m-CLR:m-RAMP2, cAMP pEC50)	fold increase in potency relative to m-CTR alone ([8]; m-CTR:m-RAMP1 versus m-CTR:pcDNA)	cAMP response to stimulation [10]
h-AM22-52: commonly used AM-receptor antagonist, purchased from Bachem	5.19 ± 0.21	5.71 ± 0.03	three												
CC(C)C[C@H](NC(=O)[C@H](CCCNC(=N)N)NC(=O)[C@H](Cc1c[nH]cn1)NC(=O)[C@H](CO)NC(=O)[C@H](CC(C)C)NC(=O)[C@H](CC(N)=O)NC(=O)[C@H](CCC(N)=O)NC(=O)[C@@H](NC(=O)[C@H](CCC(N)=O)NC(=O)[C@@H]1CSSC[C@H](NC(=O)CNC(=O)[C@@H](N)C(C)C)C(=O)N[C@@H](C(C)C)C(=O)N[C@@H](CC(C)C)C(=O)NCC(=O)N[C@@H]([C@@H](C)O)C(=O)N1)C(C)C)C(=O)N[C@@H](Cc1c[nH]c2ccccc12)C(=O)N[C@@H](CCC(N)=O)C(=O)N[C@@H](CC(C)C)C(=O)N[C@H](C(=O)N[C@@H](CCCNC(=N)N)C(=O)N1CCC[C@H]1C(=O)N[C@@H](C)C(=O)NCC(=O)N[C@@H](CCCNC(=N)N)C(=O)N[C@@H](CCCNC(=N)N)C(=O)N[C@@H](CC(=O)O)C(=O)N[C@@H](CO)C(=O)N[C@@H](C)C(=O)N1CCC[C@H]1C(=O)N[C@H](C(=O)N[C@@H](CC(=O)O)C(=O)N1CCC[C@H]1C(=O)N[C@@H](CO)C(=O)N[C@@H](CO)C(=O)N1CCC[C@H]1C(=O)N[C@@H](Cc1c[nH]cn1)C(=O)N[C@@H](CO)C(=O)N[C@@H](Cc1ccc(O)cc1)C(N)=O)C(C)C)C(C)C [m-AM2_40] (H-VGCVLGTCQVQNLSHRLWQLVRPAGRRDSAPVDPSSPHSY-NH2; disulfide 3-8; N-terminus assumed)				8.13 nM	1.66 nM	3.72 nM	0.776 nM	0.955 nM	approximately 14 fold	3.02 nM	12.3 nM				
PHAQLLRVGCVLGTCQVQNLSHRLWQLVRPAGRRDSAPVDPSSPHSY-NH2 (disulfide 10-15) [m-AM2_47]				42.7 nM	2.14 nM	10.5 nM	1.32 nM	4.47 nM		6.92 nM	56.2 nM	26 fold	~ seven	eight	
YRQSMNQGSRSNGCRFGTCTFQKLAHQIYQLTDKDKDGMAPRNKISPQGY-NH2 (disulfide 14-19) [m-AM]				19.5 nM	3.55 nM	1.55 nM	0.468 nM	6.61 nM		27.5 nM	37.2 nM	11 fold			did not respond
